Data on six compounds can be found in ChEMBL document CHEMBL4024777, “Discovery of LY3104607: A Potent and Selective G Protein-Coupled Receptor 40 (GPR40) Agonist with Optimized Pharmacokinetic Properties to Support Once Daily Oral Treatment in Patients with Type 2 Diabetes Mellitus” (J Med Chem, 2018).

Active and inactive are the calls of the source. The calls are words filed in the database; no cut-off is given here.

Data set [1] deals with T1, Free fatty acid receptor 1 (Homo sapiens, UniProt O14842). Put plainly: Agonist activity at human GPR40 receptor expressed in HEK293 cells assessed as increase in intracellular calcium flux after 2.5 hrs measured over 3 mins by calcium 4 dye-based FLIPR assay relative to linoleic acid. Format: functional, cell-based. Also on record: Activity: concentration or dose not given beside the values. A digest of the protocol:
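Human GPR40 calcium flux was read on FLIPR. Percent stimulation is expressed against the response to 100 uM linoleic acid.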

Data set [2] has as its target Free fatty acid receptor 1 (Rattus norvegicus, UniProt Q8K3T4). Put plainly: Agonist activity at rat PK-tagged GPR40 expressed in human U2OS cells assessed as EA-tagged beta-arrestin recruitment after 90 mins in presence of 1 % heat inactivated FBS by beta-galactosidase reporter gene assay. It is filed as cell-based. Summed up: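 β-Arrestin recruitment used rat GPR40 in the presence of 1% FBS. EC50 and % maximal stimulation are reported with SEM and n.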

For the next data set, the system named is 3T3-L1. Put plainly: Induction of adipogenesis in mouse 3T3L1 cells. It is filed as functional, cell-based. A digest of the protocol: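 Adipogenesis was assessed in 3T3-L1 cells.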
For data set [3], the target named is T1, Free fatty acid receptor 1. Put plainly: Agonist activity at human GPR40 receptor expressed in HEK293 cells assessed as increase in intracellular calcium flux after 2.5 hrs measured over 3 mins in presence of 0.1% serum albumin by calcium 4 dye-based FLIPR assay. Format: functional, cell-based.
Data set [4] addresses T2, Peroxisome proliferator-activated receptor alpha (Homo sapiens) (UniProt Q07869).
T2 sequence (whole entry): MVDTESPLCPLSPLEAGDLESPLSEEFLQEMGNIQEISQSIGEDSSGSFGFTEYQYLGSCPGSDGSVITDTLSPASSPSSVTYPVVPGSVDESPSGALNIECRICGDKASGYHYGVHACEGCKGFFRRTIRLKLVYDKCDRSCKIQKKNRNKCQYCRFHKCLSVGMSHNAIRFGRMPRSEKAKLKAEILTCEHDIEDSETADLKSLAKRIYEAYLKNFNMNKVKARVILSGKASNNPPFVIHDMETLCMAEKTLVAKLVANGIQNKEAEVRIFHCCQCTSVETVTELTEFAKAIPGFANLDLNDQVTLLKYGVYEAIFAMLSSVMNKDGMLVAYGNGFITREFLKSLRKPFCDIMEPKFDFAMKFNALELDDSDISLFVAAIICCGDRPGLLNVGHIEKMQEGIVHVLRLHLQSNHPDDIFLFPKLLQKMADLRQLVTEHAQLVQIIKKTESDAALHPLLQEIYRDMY
Put plainly: Displacement of [3H]-agonist from human PPARalpha expressed in baculovirus infecetd Sf9 cells system up to 30 uM after 10 hrs in presence of DR2 by scintillation proximity assay. A digest of the protocol:
(§1)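 PPAR alpha, delta and gamma binding and functional activity were each tested at concentrations up to 30 µM.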

Data set [5] deals with Free fatty acid receptor 1 (Rattus norvegicus) (UniProt Q8K3T4). The data set is described as follows: Agonist activity at rat PK-tagged GPR40 expressed in human U2OS cells assessed as EA-tagged beta-arrestin recruitment after 90 mins in presence of 1 % heat inactivated FBS by beta-galactosidase reporter gene assay relative to untreated control. It is filed as cell-based.
Chain of Free fatty acid receptor 1 (Rattus norvegicus) (Q8K3T4 whole entry): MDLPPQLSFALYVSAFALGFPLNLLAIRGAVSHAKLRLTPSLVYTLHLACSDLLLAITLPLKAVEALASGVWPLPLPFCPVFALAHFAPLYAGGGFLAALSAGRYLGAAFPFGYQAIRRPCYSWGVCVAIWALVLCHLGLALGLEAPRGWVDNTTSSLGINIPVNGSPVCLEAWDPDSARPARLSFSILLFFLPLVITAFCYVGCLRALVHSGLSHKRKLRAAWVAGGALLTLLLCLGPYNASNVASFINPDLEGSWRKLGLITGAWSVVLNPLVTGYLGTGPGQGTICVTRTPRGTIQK

Data set [6] has as its target T3, Peroxisome proliferator-activated receptor gamma (Homo sapiens) (UniProt P37231).
T3 sequence (whole entry): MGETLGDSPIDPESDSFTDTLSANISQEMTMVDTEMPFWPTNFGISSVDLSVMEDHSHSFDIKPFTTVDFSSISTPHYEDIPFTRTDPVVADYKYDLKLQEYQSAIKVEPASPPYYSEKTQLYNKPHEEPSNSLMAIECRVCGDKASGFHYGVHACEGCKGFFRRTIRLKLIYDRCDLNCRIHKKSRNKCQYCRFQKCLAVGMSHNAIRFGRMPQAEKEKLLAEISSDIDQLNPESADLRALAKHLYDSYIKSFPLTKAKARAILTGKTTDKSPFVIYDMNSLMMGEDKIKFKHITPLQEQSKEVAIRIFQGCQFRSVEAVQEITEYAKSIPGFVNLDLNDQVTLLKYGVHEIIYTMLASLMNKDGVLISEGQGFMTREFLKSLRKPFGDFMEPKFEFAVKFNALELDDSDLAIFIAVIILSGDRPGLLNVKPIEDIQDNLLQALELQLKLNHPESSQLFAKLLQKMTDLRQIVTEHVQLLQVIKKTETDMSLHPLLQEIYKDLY
The data set is described as follows: Agonist activity at […] human PPARgamma expressed in African green monkey CV1 cells up to 30 uM after 24 hrs by luciferase reporter gene assay. Format: cell-based. Summed up:
as §1

Data set [7] has as its target T4, Peroxisome proliferator-activated receptor delta (Homo sapiens) (UniProt Q03181).
T4 sequence (whole entry): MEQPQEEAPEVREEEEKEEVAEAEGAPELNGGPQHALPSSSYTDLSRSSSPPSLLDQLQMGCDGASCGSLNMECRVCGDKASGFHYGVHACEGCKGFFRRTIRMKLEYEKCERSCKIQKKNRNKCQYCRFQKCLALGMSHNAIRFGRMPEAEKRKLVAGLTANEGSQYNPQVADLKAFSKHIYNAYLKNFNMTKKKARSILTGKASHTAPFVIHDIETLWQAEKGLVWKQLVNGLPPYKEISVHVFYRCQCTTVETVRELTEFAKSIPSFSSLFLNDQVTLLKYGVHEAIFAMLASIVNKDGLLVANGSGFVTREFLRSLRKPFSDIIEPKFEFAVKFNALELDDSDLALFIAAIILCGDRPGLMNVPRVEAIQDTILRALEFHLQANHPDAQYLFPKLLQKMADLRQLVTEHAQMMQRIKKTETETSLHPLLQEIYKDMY
The data set is described as follows: Agonist activity at GAL4-fused human PPARdelta expressed in African green monkey CV1 cells up to 30 uM after 24 hrs by luciferase reporter gene assay. It is filed as cell-based. A digest of the protocol: as §1

The target in data set [8] is T2, Peroxisome proliferator-activated receptor alpha (Homo sapiens). The data set is described as follows: Agonist activity at GAL4-fused human PPARalpha expressed in African green monkey CV1 cells up to 30 uM after 24 hrs by luciferase reporter gene assay. It is filed as cell-based. Summed up: as §1
Data set [9] deals with T4, Peroxisome proliferator-activated receptor delta (Homo sapiens). Put plainly: Displacement of [3H]-agonist from human PPARdelta expressed in baculovirus infecetd Sf9 cells system up to 30 uM after 10 hrs in presence of DR2 by scintillation proximity assay. A digest of the protocol:
as §1

The target in data set [10] is T1, Free fatty acid receptor 1. The data set is described as follows: Agonist activity at human PK-tagged GPR40 expressed in HEK293 cells assessed as EA-tagged beta-arrestin recruitment after 90 mins in presence of 1 % heat inactivated FBS by beta-galactosidase reporter gene assay. Format: cell-based.
Data set [11] is described as follows: Protein binding in plasma (unknown origin) by equilibrium dialysis assay. Format: ADME, cell-free. The note with it: read-out: PPB.
Data set [12] has as its target T1, Free fatty acid receptor 1. Put plainly: Agonist activity at human GPR40 receptor expressed in HEK293 cells assessed as increase in intracellular calcium flux after 2.5 hrs measured over 3 mins by calcium 4 dye-based FLIPR assay. It is filed as functional, cell-based. Summed up: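 Calcium flux was read by FLIPR in cells carrying recombinant human GPR40. Percent stimulation is relative to the response to 100 µM linoleic acid. EC50 is reported with SEM and n.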

The target of data set [13] is T1, Free fatty acid receptor 1. The data set is described as follows: Competitive displacement of [3H]-TAK-875 from full length human recombinant GPR40 expressed in HEK293 cell membranes after 2 hrs by scintillation counting. Summed up:
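Binding was measured as competitive inhibition of [3H]-TAK875 (fasiglifam) binding to membranes from cells overexpressing recombinant human GPR40. Ki is reported with SEM and n.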

Data set [14] has as its target T3, Peroxisome proliferator-activated receptor gamma (Homo sapiens). Put plainly: Displacement of [3H]-agonist from human PPARgamma expressed in baculovirus infecetd Sf9 cells system up to 30 uM after 10 hrs in presence of DR2 by scintillation proximity assay. Summed up:
as §1

In data set [15] the target is T1, Free fatty acid receptor 1. Put plainly: Agonist activity at human PK-tagged GPR40 expressed in HEK293 cells assessed as EA-tagged beta-arrestin recruitment after 90 mins in presence of 1 % heat inactivated FBS by beta-galactosidase reporter gene assay relative to untreated control. Format: cell-based.

Chain of Free fatty acid receptor 1 (Rattus norvegicus, UniProt Q8K3T4) (Q8K3T4 whole entry): as the sequence (Q8K3T4 whole entry) above
T1 sequence (O14842 whole entry): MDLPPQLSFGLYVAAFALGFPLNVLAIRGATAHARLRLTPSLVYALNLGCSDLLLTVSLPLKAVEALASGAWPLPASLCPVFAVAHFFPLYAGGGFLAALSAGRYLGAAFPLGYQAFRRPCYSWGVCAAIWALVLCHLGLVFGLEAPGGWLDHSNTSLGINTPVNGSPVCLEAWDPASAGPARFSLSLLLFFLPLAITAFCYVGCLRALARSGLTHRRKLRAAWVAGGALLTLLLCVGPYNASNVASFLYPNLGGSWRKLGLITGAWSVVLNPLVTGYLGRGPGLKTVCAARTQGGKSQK

In the case of `CC#C[C@@H](CC(=O)O)c1ccc(OCc2ccc3nc(-c4ccc(OCCC(C)(C)O)cc4)nn3c2)cc1`, in [1], the Activity was 89%. The 50% effective concentration (EC50) in data set [2] was 68 nM; in data set [10], 301 nM; in data set [12], 72 nM. In addition, the result (in the data set with 3T3-L1; in [4]; in data set [6]; in data set [7]; in data set [8]; in data set [9]) was inactive. Also, in [14], the result was inactive. For the same compound, the result in [3] was Active. Besides, the %max in data set [5] came to 121%; in [15] it was 132%. Moreover, in [11], the fraction unbound was below 0.01. Also, the Ki in data set [13] was 37 nM.
Regarding `CC#C[C@@H](CC(=O)O)c1ccc(OCc2ccc3nc(-c4c(C)cc(OCCCS(C)(=O)=O)cc4C)nn3c2)cc1`, the Activity in [1] worked out at 71%. In addition, the EC50 in data set [2] worked out at 95 nM; in data set [10], 1490 nM; in data set [12], 117 nM. Further, the result (in the data set on 3T3-L1; in data set [4]; in data set [6]; in [7]; in [8]; in data set [9]) was inactive. The result in data set [14] was inactive. In addition, in [3], the outcome was Active. Besides, the %max in data set [5] worked out at 140%; in [15], 114%. For the same compound, the fraction unbound in [11] was below 0.01. Moreover, in data set [13], the Ki was 63 nM.
Turning to `CC#C[C@@H](CC(=O)O)c1ccc(OCc2ccc3nc(-c4ccc(C#N)cc4)nn3c2)cc1`, the Activity in data set [1] amounted to 65%. The EC50 in [2] was determined as 216 nM; in data set [10], 443 nM; in data set [12], 9 nM. For the same compound, the outcome (with 3T3-L1; in data set [4]; in data set [6]; in data set [7]; in data set [8]; in data set [9]) was inactive. Further, in [14], the result was inactive. In addition, in data set [3], the result was Active. Also, the %max in [5] stood at 125%; in data set [15] it was 124%. Besides, the fraction unbound in data set [11] is below 0.01. In addition, the inhibitory constant (Ki) in [13] was 35 nM.
On to `CC#C[C@@H](CC(=O)O)c1ccc(OCc2ccc3nc(-c4ccc(C(C)C)cc4)nn3c2)cc1`, for which the Activity in data set [1] was determined as 65%. In addition, the values for the EC50 in data set [2], in [10] and in data set [12] were 30 nM, 67 nM and 2 nM, respectively. The result (with 3T3-L1; in data set [4]; in data set [6]; in [7]; in data set [8]; in data set [9]) was inactive. Moreover, the result in data set [14] was inactive. The outcome in data set [3] was Active. The %max worked out at 123% in [5] and 154% in data set [15]. The fraction unbound in data set [11] is below 0.01. For the same compound, the Ki in data set [13] stood at 32 nM.
`CC#C[C@@H](CC(=O)O)c1ccc(OCc2ccc3nc(-c4ccc(OCCOC)cc4)nn3c2)cc1`: the Activity in data set [1] stood at 74%. Besides, the concentration for a half-maximal effect (EC50) in data set [2] is 562 nM; in data set [10] it was 681 nM; in data set [12] it was 16 nM. For the same compound, the result (with 3T3-L1; in data set [4]; in data set [6]; in data set [7]; in data set [8]; in [9]) was inactive. Besides, the outcome in data set [14] was inactive. In data set [3], the outcome was Active. The values for the %max in [5] and in data set [15] were 133% and 121%, respectively. In data set [11], the fraction unbound was below 0.01. In [13], the inhibition constant Ki came out at 102 nM.
For the compound `CC#C[C@@H](CC(=O)O)c1ccc(OCc2ccc3nc(-c4ccc(OC(F)F)cc4)nn3c2)cc1`, the Activity in data set [1] stood at 64%. In addition, the concentration giving a half-maximal response (EC50) worked out at 98 nM in [2], 166 nM in data set [10] and 1 nM in data set [12]. Further, the outcome (in the data set with 3T3-L1; in data set [4]; in [6]; in [7]; in data set [8]; in data set [9]) was inactive. Further, the result in data set [14] was inactive. The outcome in data set [3] was Active. The %max in data set [5] was determined as 142%; in data set [15], 127%. In [11], the fraction unbound was below 0.01. The Ki in data set [13] is 60 nM.
